According to PubChem BioAssay AID743061 (The Scripps Research Institute Molecular Screening Center, 2013):

What follows are compounds tested against Methionine--tRNA ligase, mitochondrial (Homo sapiens) (UniProt Q96GW9) (assay: inhibitors of human mitochondrial MetRS, late-stage follow-up, selectivity assay for T. brucei MetRS inhibitor project, biochemical, radioactivity, round 1 (AID 743061;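 further: 0% = DMSO with full reaction and 100% = DMSO wells lacking tRNA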)). Settings: recombinant human mtMetRS, [3H]Met tRNA charging, at 10 µM, stronger effect = higher value.
Outline: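 System: recombinant human mitochondrial methionyl-tRNA synthetase (MetRS); Buffer or medium: pH 8.0 reaction buffer containing 2.5 mM ATP; Controls: high DMSO, low without tRNA; Reagent: [3H]Met 240 nM plus bulk E. coli tRNA; Schedule: 15 min preincubation, 1 h reaction, room temperature; Measured by: scintillation counts of TCA-precipitated charged tRNA on filters.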
`Cc1ccc(C(=O)NCCc2nc3ccccc3[nH]2)cc1C` was tested, and the inhibition was 1.68%. Work on `COc1ccccc1NS(=O)(=O)c1cccc(NC(=O)Nc2ccccc2)c1` yielded an inhibition of 19.1%. `O=C(Cn1cc(C(=O)C(=O)N2CCOCC2)c2ccccc21)NCC1CCCO1` (stereo not given) gave an inhibition of 5.42%. `Cc1ccc(C(=O)NCCc2nc3ccccc3[nH]2)cc1[N+](=O)[O-]` showed an inhibition of 7.36%. With `COc1ccc(NC(=O)C2CC(=O)n3c(nc4ccccc43)N2)cc1` (stereo not given) the inhibition was -2.5%. `O=C(NCc1nc2ccccc2[nH]1)C1=C[C@@H](c2csc3ccccc23)C[C@@H](OCCCCO)O1` was tested, and the inhibition was 6.67%. In the case of `O=C(CCC(=O)Nc1cccc([N+](=O)[O-])c1)NN=Cc1cccs1`, the inhibition is reported as -14.1%. Work on `CCN(CC)C(=O)C(=O)c1cn(CC(=O)Nc2cccc(C(F)(F)F)c2)c2ccccc12` yielded an inhibition of 40.8%. Compound `O=C(NCCc1nc2ccccc2[nH]1)c1c(F)cccc1F` has an inhibition of 0.73%. In the case of `COc1ccc(NC(=O)CSc2nnc3c4cc(C)ccc4n(C)c3n2)cc1`, the inhibition is reported as 8.46%. With `O=C(Cn1cc(C(=O)C(=O)N2CCOCC2)c2ccccc21)NCc1ccccc1` the inhibition was 10.3%. `COCCc1nc2ccc(C(=O)NCCc3nc4ccc(OC)cc4[nH]3)cc2o1` showed an inhibition of 0.45%. Compound `CCN(CC)C(=O)C(=O)c1cn(CC(=O)Nc2ccccc2OC)c2ccccc12` has an inhibition of -1.19%. `CCO[C@H]1OC(C(=O)NCc2nc3ccccc3[nH]2)=C[C@@H](c2ccc(Br)cc2)[C@@H]1CCCO` was tested, and the inhibition was 11.7%. Compound `O=C1[C@@H]2Cc3c([nH]c4ccccc34)C(c3cccc([N+](=O)[O-])c3)N2C(=O)CN1CCCO` (stereo not given in full) has an inhibition of 4.46%. For `O=C(NCc1nc2ccccc2[nH]1)C1=C[C@@H](c2ccc3c(c2)OCO3)C[C@@H](OCCCCO)O1`, the inhibition was -0.58%. `Clc1ccc(-c2nnc(SCc3nc4ccccc4[nH]3)o2)c(Cl)c1` was tested, and the inhibition was 41.9%. With `O=C1CC(NCCc2ccccc2)C(=O)N1c1ccc(Br)cc1` (stereo not given) the inhibition was 6.62%. For `O=C(CSc1nnc2c(n1)[nH]c1ccc(Br)cc12)NCc1ccccc1`, the inhibition was 21.6%. `O=C(Cn1cc(C(=O)C(=O)N2CCOCC2)c2ccccc21)Nc1cccc(C(F)(F)F)c1` gave an inhibition of -6.56%. `CC(=O)N(CCc1ccccc1)C1CC(=O)N(c2ccc(Cl)cc2)C1=O` (stereo not given) showed an inhibition of -2.95%. Work on `O=C(C[C@H]1C(=O)N(Cc2ccccc2)C[C@@H]1c1ccc(Br)cc1)Nc1ccc(Br)cc1` yielded an inhibition of -8.54%. With `O=C1CC(SCc2nc3ccccc3[nH]2)C(=O)N1c1cccc(Cl)c1` (stereo not given) the inhibition was -0.68%. `COc1cccc(NC(=O)C2CC(=O)n3c(nc4ccccc43)N2)c1` (stereo not given) was tested, and the inhibition was 9.79%. Compound `Cc1ccc2[nH]c3nc(SCC(=O)Nc4ccc(C(F)(F)F)cc4)nnc3c2c1` has an inhibition of 4.54%. `CCCCn1c(CCNC(=O)c2ccc(F)cc2)nc2ccccc21` gave an inhibition of 5.87%. `O=C(Cn1cc(C(=O)C2CC2)c2ccccc21)Nc1cccc(C(F)(F)F)c1` was tested, and the inhibition was 11.9%. `CCOC(=O)N1CCC(Nc2c(Nc3ccc(F)cc3)c(=O)c2=O)CC1` gave an inhibition of -4.56%. `COc1ccccc1-n1c(SCC(=O)Nc2ccc(Cl)cc2)nc(O)c(Cc2ccccc2)c1=O` showed an inhibition of -19.7%. Work on `O=C(Cn1cc(C(=O)c2ccco2)c2ccccc21)Nc1cccc(C(F)(F)F)c1` yielded an inhibition of 19.7%. `O=C(NCCc1nc2ccccc2[nH]1)c1ccc(Cl)c([N+](=O)[O-])c1` was tested, and the inhibition was 25.5%. In the case of `Cc1cccc2[nH]c(CCN(C)C(=O)c3cccc(C4CCNC4)c3)nc12` (stereo not given), the inhibition is reported as -5.77%. With `Cc1ccc(CNC(=O)CSc2nnc3c(n2)[nH]c2ccc(C)cc23)cc1` the inhibition was 5.9%. For `COc1ccccc1NC(=O)Cn1cc(C(=O)C(=O)N2CCOCC2)c2ccccc21`, the inhibition was -8.03%. Compound `O=C(Cn1cc(C(=O)C(=O)N2CCCC2)c2ccccc21)Nc1ccccc1` has an inhibition of -0.86%.
